Key:
[1] = target: Human immunodeficiency virus type 1 reverse transcriptase (Human immunodeficiency virus 1, UniProt Q72547, L210W/M184V/M41L/T215Y); test: Binding affinity to HIV1 LAI reverse transcriptase M41L/L210W/T215Y/M184V mutant
[2] = test system: Human immunodeficiency virus type 1 reverse transcriptase (Human immunodeficiency virus 1), Q72547 [M41L,L210W,T215Y]; test: Ratio of Kpol to Kd for HIV1 LAI reverse transcriptase M41L/L210W/T215Y mutant
In short: (§1)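 Pre-steady-state rapid quench: 400 nM active-site RT and 40 nM ³²P-P20/T57 DNA T/P were preincubated in 50 mM Tris-HCl pH 7.5, 50 mM KCl, then mixed with nucleotide in the same buffer containing 20 mM MgCl₂. Quenched with 0.3 M EDTA from 10 ms to 30 min, run on urea-PAGE. kobs came from single-exponential fits; kpol and Kd came from a hyperbolic fit versus nucleotide concentration.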

[3] = target: Human immunodeficiency virus type 1 reverse transcriptase (Human immunodeficiency virus 1, UniProt Q72547, M184V); test: Binding affinity to HIV1 LAI reverse transcriptase M184V mutant
[4] = Binding affinity to HIV1 LAI reverse transcriptase M41L/L210W/T215Y/M184V/G333D mutant; set-up: species or system Human immunodeficiency virus 1
[5] = test system: Human immunodeficiency virus 1; test: Ratio of Kpol to Kd for HIV1 LAI reverse transcriptase M41L/L210W/T215Y/M184V/G333D mutant; in short: as §1
[6] = target: Human immunodeficiency virus type 1 reverse transcriptase (Human immunodeficiency virus 1) (UniProt Q72547); test: Ratio of Kpol to Kd for wild type HIV1 LAI reverse transcriptase; in short: as §1
[7] = test system: Human immunodeficiency virus type 1 reverse transcriptase (Human immunodeficiency virus 1), Q72547 [M41L,L210W,T215Y,M184V]; test: Ratio of Kpol to Kd for HIV1 LAI reverse transcriptase M41L/L210W/T215Y/M184V mutant; in short: as §1
[8] = test system: Human immunodeficiency virus type 1 reverse transcriptase (Human immunodeficiency virus 1), Q72547 [M184V]; test: Ratio of Kpol to Kd for HIV1 LAI reverse transcriptase M184V mutant; in short: as §1
[9] = target: Human immunodeficiency virus type 1 reverse transcriptase (Human immunodeficiency virus 1, UniProt Q72547, L210W/M41L/T215Y); test: Binding affinity to HIV1 LAI reverse transcriptase M41L/L210W/T215Y mutant
[10] = target: Human immunodeficiency virus type 1 reverse transcriptase (Human immunodeficiency virus 1, UniProt Q72547); test: Binding affinity to wild type HIV1 LAI reverse transcriptase
In short: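 Bacterially expressed, purified RT, corrected for active-site concentration, preincubated at 400 nM with 40 nM 5′-³²P-labelled 20-nt DNA primer annealed to a 57-nt DNA template in 50 mM Tris-HCl pH 7.5, 50 mM KCl. It was then rapid-quench mixed 1:1 with nucleotide in the same buffer plus 20 mM MgCl₂. EDTA quench at 10 ms–30 min; urea-PAGE. k_obs fitted single-exponential; K_d from hyperbolic k_obs-versus-concentration fit.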

[11] = test system: Human immunodeficiency virus type 1 reverse transcriptase (Human immunodeficiency virus 1), Q72547 [M184V]; test: Resistance (selectivity ratio) of HIV1 LAI reverse transcriptase M184V mutant relative to wild type
[12] = test system: Human immunodeficiency virus 1; test: Binding affinity to HIV1 LAI reverse transcriptase M41L/L210W/T215Y/M184V/G333D mutant relative to wild type
[13] = test system: Human immunodeficiency virus type 1 reverse transcriptase (Human immunodeficiency virus 1), Q72547 [M41L,L210W,T215Y,M184V]; test: Binding affinity to HIV1 LAI reverse transcriptase M41L/L210W/T215Y/M184V mutant relative to wild type
[14] = test system: Human immunodeficiency virus type 1 reverse transcriptase (Human immunodeficiency virus 1), Q72547 [M41L,L210W,T215Y]; test: Binding affinity to HIV1 LAI reverse transcriptase M41L/L210W/T215Y mutant relative to wild type

SMILES | Kd [1] [µM] | Ratio [2] | Kd [3] [µM] | Kd [4] [µM] | Ratio [5] | Ratio [6] | Ratio [7] | Ratio [8] | Kd [9] [µM] | Kd [10] [µM] | fold resistance [11] | fold change (FC) [12] | fold change (FC) [13] | fold change (FC) [14]
Nc1ccn([C@H]2C[C@H](O)[C@@H](COP(=O)(O)OP(=O)(O)OP(=O)(O)O)O2)c(=O)n1 [DEOXYCYTIDINE TRIPHOSPHATE] | 2.99 | 1.06 | 2.49 | 2.51 | 0.58 | 1.07 | 0.44 | 0.53 | 1.23 | 1.14 | – | – | – | –
Cc1cn([C@H]2C[C@H](N=[N+]=[N-])[C@@H](COP(=O)(O)OP(=O)(O)OP(=O)(O)O)O2)c(=O)[nH]c1=O [ZIDOVUDINE TRIPHOSPHATE] | – | 4.26 | – | 3.81 | 1.1 | 4.41 | 1.3 | 2.41 | – | – | 1.13 | 1.81 | 1.76 | 1.14
Cc1cn([C@H]2C[C@H](O)[C@@H](COP(=O)(O)OP(=O)(O)OP(=O)(O)O)O2)c(=O)[nH]c1=O [DEOXYTHYMIDINE_TRIPHOSPHATE] | 2.65 | – | 2.85 | 2.9 | – | – | – | – | 1.2 | 2.08 | – | – | – | –

Reference: ChEMBL document CHEMBL1153554, “Mechanisms by which the G333D mutation in human immunodeficiency virus type 1 Reverse transcriptase facilitates dual resistance to zidovudine and lamivudine” (Antimicrob Agents Chemother, 2008)
